# Screens from PubChem.
# CHT block: human CHT choline transport inhibition | actives 0.86% (n = 310,000) | CHT-expressing cells, membrane potential dye, choline response; active compounds read low | B-score at 10 µM | Q9GZV3;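 active = B-score over 3 SD under the library average, and starting fluorescence ratio not unusually high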;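 also: choline stimulus applied at its EC90 after an EC20 pre-addition; B-score computed on integrated fluorescence ratio after choline addition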
# procasp7 counter: counter-screen for procaspase-3 activators: activators of human procaspase-7 | P55210 | recombinant procaspase-7, Ac-DEVD-pNA absorbance 405 nm; D23A/D198A/D206A triple mutant, cannot self-cleave; scale: DMSO 0, 5 µM enzyme 100 | activation, % at 8.5 µM | actives 0.093% (n = 330,000);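 active = percent activation above the screen-wide mean plus 3 SD, cut at about 25% in these data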
# Target sequence (P55210 whole entry D23A/D198A/D206A): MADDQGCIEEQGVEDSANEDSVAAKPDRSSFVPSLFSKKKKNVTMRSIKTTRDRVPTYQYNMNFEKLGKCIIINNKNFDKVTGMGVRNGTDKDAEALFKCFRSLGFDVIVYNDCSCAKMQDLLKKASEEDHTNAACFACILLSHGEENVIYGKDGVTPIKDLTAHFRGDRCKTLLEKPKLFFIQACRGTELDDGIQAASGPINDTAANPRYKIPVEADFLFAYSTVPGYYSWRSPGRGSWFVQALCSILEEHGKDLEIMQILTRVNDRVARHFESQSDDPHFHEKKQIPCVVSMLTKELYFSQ
#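 signal = Epi-absorbance of released pNA at 405 nm, two timepoints | assay system = Uncleavable procaspase-7 mutant enzyme | reagent = Ac-DEVD-pNA substrate, 400 µM as added | times = 1 h enzyme–compound preincubation and 2 h substrate reaction, both 25 °C | benchmarks = low DMSO alone, high DMSO plus 5 µM PC-7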
# CHT PAM: human CHT allosteric activation. CHT-expressing cells, membrane potential dye, choline EC20; active compounds read high; LV-AA mutant CHT in HEK293 cells. B-score at 10 µM. actives 0.49% (n = 310,000). Q9GZV3. AID 488977;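 active = initial fluorescence not abnormally high and integrated response B-score, plate-corrected, over 3 SD above library mean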
# procasp3 activ: activators of human procaspase-3 | recombinant procaspase-3 D3A, Ac-DEVD-pNA absorbance 405 nm | actives 0.11% (n = 330,000) | activation, % at 8.5 µM;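 active = activation above the mean of all tested compounds plus 3 SD, cut at about 21% in these data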;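 also: 0% = DMSO alone and 100% = DMSO wells spiked with extra 5 µM PC-3 D3A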
#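 Test system: Procaspase-3 D3A mutant, all three cleavage aspartates alanine | Dosing: Single dose, 8.5 µM nominal compound, 0.8% DMSO | Schedule: 1 h preincubation, 2 h reaction | Technique: 405 nm absorbance of p-nitroaniline, reads at 0 and 120 min | Repeats: One well per compound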
# CHT block conf: confirmation of human choline transporter CHT inhibitors | shares compounds with CHT block | CHT-expressing cells, choline membrane potential dye; LV-to-AA substituted CHT, HEK293 cells | CHT activity remaining % of control (active compounds read low), % at 10 µM | actives 70% (n = 2,400) | AID 493221;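 active = choline transporter activity left, mean of duplicates at 10 µM, below buffer-only control mean minus 3 SD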;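 also: depolarization triggered by choline at its EC90 following an EC20 pre-addition; 0% = hemicholinium-3 full block and 100% = buffer-only control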
# HEK293 MPD ctr: counter-screen for CHT inhibitors: effect in parental HEK293 cells | membrane potential dye, choline response; active = decrease or increase beyond buffer ±3SD | actives 4% (n = 2,400) | membrane potential ratio readout (active if shifted either direction beyond buffer ±3SD; no single direction) at 10 µM | shares compounds with CHT block;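 also: parental cells lack the transporter so any hit is non-specific; ratio is peak minus trough fluorescence over baseline after EC90 choline challenge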
# Numbers without * were called inactive; i = inactive; / = no result given. Shown are actives, neighbours in structure and some others; about 1.3% of the full set was active somewhere.
SMILES,CHT block,procasp7 counter,CHT PAM,procasp3 activ,CHT block conf,HEK293 MPD ctr
COc1cccc(CN(C)C(=O)CCNC(=O)c2ccco2)c1,/,8.9,/,9.3,/,/
CSc1ccc(C(=O)C2CCCN(C(=O)c3nonc3C)C2)cc1 (stereo not given),-5.67*,-6.8,i,0.0,59.6%*,i
CCOC(=O)C1CCN(C(=O)CN2C(=O)c3cccnc3Oc3ccccc32)CC1,i,-3.8,i,3.2,/,/
O=[N+]([O-])c1ccc(O)c(/C=N/n2c(CO)nc3ccccc32)c1,i,-5.4,i,-8.3,/,/
CCn1c(=O)cc(OCC(=O)NC(C)c2ccc3c(c2)OCCO3)c2ccccc21 (stereo not given),-9.49*,-0.4,i,-1.8,18.1%*,i
N#CC(C#N)=c1ccc2c(c1)N1C3=C(CCCC3)CC3CCCCC31N=2 (stereo not given),-11.2*,4.8,i,-1.9,62.2%*,i
O=C(COC(=O)c1ccc2c(c1)OCCO2)NCCc1ccccc1,/,-4.5,/,3.0,/,/
CCCCNc1ncnc2c1cnn2-c1ccccc1,-5.39*,6.2,i,-3.9,i,i
Cc1csc(C(C#N)C(=O)c2cc3ccccc3o2)n1 (stereo not given),-5.26*,-8.8,i,0.1,60.9%*,i
Cc1ccc(Nc2nnc(C3C(=O)N(C)C4(C)CC3c3cc(Br)ccc3O4)s2)cc1 (stereo not given),-5.49*,13.3,i,-10.0,i,i
O=C(O)c1ccc(N2C(=O)CSC2=S)cc1,-6.36*,-26.0,i,-6.6,68.6%*,i
O=C(CCCN1C(=O)/C(=C/c2ccccc2)SC1=S)N1CCOCC1,-5.64*,-26.0,i,-14.2,i,i
CSCc1ccc(C(=O)N2CCCC(Nc3ccc(F)cc3)C2)o1 (stereo not given),-5.2*,5.5,i,-1.6,i,i
Oc1c(Br)cc(Br)c(/C=N/n2c(-c3ccccc3)n[nH]c2=S)c1Br,-6.83*,-18.8,i,-10.7,48.3%*,i
COc1ccc(-c2csc3ncnc(N4CCN(CCO)CC4)c23)cc1,-7.87*,8.7,i,8.3,41.8%*,i
CC(Oc1ccc2c(-c3ccccc3)cc(=O)oc2c1)C(=O)NCC(O)c1ccccc1 (stereo not given),i,-8.7,i,1.7,/,/
O=C(CN1C(=O)C2CC=CCC2C1=O)Nc1nnc(C2CC2)s1 (stereo not given),/,-6.2,/,10.0,/,/
C/C(=N\Nc1nccnc1Cl)c1ccc(O)c(C)c1,i,12.1,i,-4.0,/,/
Cc1ccc(NS(=O)(=O)c2ccc3c(c2)OCCCO3)cc1S(=O)(=O)N1CCOCC1,/,12.2,/,-1.8,/,/
Fc1ccccc1CCNc1c2c(nc3ncnn13)CCCC2,-6.93*,7.9,i,1.1,63.2%*,i
CC(C)COCC(CN(Cc1ccccc1)c1ccccc1)N1CCCC1 (stereo not given),-5.19*,11.6,i,-1.8,i,i
Cn1ccnc1SCC(=O)Nc1ccc2nc(SCC(=O)NC3CC3)sc2c1,-16*,4.1,i,-6.8,20.5%*,i
O=C(NCc1ccc(Cl)cc1)c1ccc(CNc2c(N3CCCC3)c(=O)c2=O)cc1,-6.24*,4.3,i,1.7,i,i
O=C(NNc1ccc([N+](=O)[O-])cc1[N+](=O)[O-])c1ccco1,-7.5*,-12.4,i,-1.9,67.2%*,i
CN(C1CCCCC1)C(CNS(=O)(=O)c1ccc(Cl)cc1)c1ccccc1 (stereo not given),i,0.9,i,6.1,/,/
NNC(=O)c1ccc(CN2CCCCC2)o1,-5.89*,10.2,i,5.4,i,i
Cc1cccc(NC(=O)c2n[nH]c([N+](=O)[O-])c2Br)c1C,-5.03*,5.8,i,4.8,60.6%*,i
